According to ChEMBL document CHEMBL1141286, “Benzochromenones from the marine crinoid Comantheria rotula inhibit hypoxia-inducible factor-1 (HIF-1) in cell-based reporter assays and differentially suppress the growth of certain tumor cell lines” (J Nat Prod, 2007):
Activity calls are given as the source filed them. The rule behind the calls is not given here.

Key:
NCI-H226 = assay: Growth inhibition of human NCI-H226 cells; format: functional
[1] = DPPH radical scavenging activity relative to Trolox; format: functional; set-up: concentration or dose not given beside the values
Summary of the method: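 Compounds were made up as DMSO stocks and diluted in isopropanol to a final 10 μM. Each was mixed with DPPH in isopropanol at 10 μM or 30 μM DPPH, and absorbance was read at 515 nm. Scavenging was calculated as [1 − OD515(compound)/OD515(control)] × 100, then expressed as a percentage of Trolox activity. One experiment was run in triplicate.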

U-251 = assay: Growth inhibition of human U251 cells; format: functional
SR = assay: Growth inhibition of human SR cells; format: functional
MDA-MB-231 = assay: Growth inhibition of human MDA-MB-231 cells; format: functional
MOLT-4 = assay: Growth inhibition of human MOLT4 cells; format: functional
SK-OV-3 = assay: Growth inhibition of human SK-OV3 cells; format: functional
EKVX = assay: Growth inhibition of human EKVX cells; format: functional
[2] = Inhibition of 1,10-phenanthroline-induced HIF1 activation in PC3 cells by TK-luciferase assay; format: cell-based; conditions: Homo sapiens, PC-3
Summary of the method: (§1)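 HIF-1 reporter (pHRE-TK-Luc) assays in transfected PC-3 or T47D cells; HIF-1 induced by hypoxia or by the hypoxia mimetic 1,10-phenanthroline (10 μM); compounds at half-log concentrations; luciferase activity measured; IC50 from experiments in triplicate.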

SK-MEL-5 = assay: Growth inhibition of human SK-MEL5 cells; format: functional
A549 = assay: Growth inhibition of human A549 cells; format: functional
UO-31 = assay: Growth inhibition of human UO31 cells; format: functional
NCI-H322M = assay: Growth inhibition of human NCI-H322M cells; format: functional
NCI-H460 = assay: Growth inhibition of human NCI-H460 cells; format: functional
A498 = assay: Growth inhibition of human A498 cells; format: functional
BT-549 = assay: Growth inhibition of human BT549 cells; format: functional
CAKI-1 = assay: Growth inhibition of human CAKI1 cells; format: functional
NCI/ADR-RES = assay: Growth inhibition of human NCI/ADR-RES cells; format: functional
LOX IMVI = assay: Growth inhibition of human LOXIMVI cells; format: functional
SF-539 = assay: Growth inhibition of human SF539 cells; format: functional
HCC 2998 = assay: Growth inhibition of human HCC2998 cells; format: functional
NCI-H522 = assay: Growth inhibition of human NCI-H522 cells; format: functional
HT-29 = assay: Growth inhibition of human HT29 cells; format: functional
T47D = assay: Inhibition of 1,10-phenanthroline-induced VEGF protein secretion in human T47D cells at 10 uM after 16 hrs by ELISA; format: functional, cell-based
Summary of the method: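 T47D cells stimulated with 1,10-phenanthroline, compound at 10 μM; secreted VEGF in conditioned media by ELISA, normalized to cell-lysate protein.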

OVCAR-8 = assay: Growth inhibition of human OVACAR8 cells; format: functional
Malme-3M = assay: Growth inhibition of human MALME-3M cells; format: functional
[3] = Inhibition of 1,10-phenanthroline-induced HIF1 activation in T47D cells by TK-luciferase assay; format: cell-based; conditions: Homo sapiens; summary of the method: as §1
K562 = assay: Growth inhibition of human K562 cells; format: functional
HCT-116 = assay: Growth inhibition of human HCT116 cells; format: functional
HOP-62 = assay: Growth inhibition of human HOP62 cells; format: functional
Hs-578T = assay: Growth inhibition of human HS578T cells; format: functional
TK-10 = assay: Growth inhibition of human TK10 cells; format: functional
HL-60 = assay: Growth inhibition of human HL60 cells; format: functional
OVCAR-4 = assay: Growth inhibition of human OVACAR4 cells; format: functional
KM12 = assay: Growth inhibition of human KM12 cells; format: functional
RXF 393 = assay: Growth inhibition of human RXF393 cells; format: functional
SNB-19 = assay: Growth inhibition of human SNB19 cells; format: functional
M14 = assay: Growth inhibition of human M14 cells; format: functional
786-0 = assay: Growth inhibition of human 786-0 cells; format: functional
SF-268 = assay: Growth inhibition of human SF268 cells; format: functional
[4] = read-out: Log LC50 (the source's name) (converted)

COc1cc(O)cc2cc3oc(C)cc(=O)c3c(OC)c12 [COMANTHERIN]
GI50 (NCI-H226): > 100 µM
CC50 (NCI-H226; [4]): > 100 µM
TGI (NCI-H226; read-out: Log TGI (converted)): > 100 µM
Activity [1]: 40%
GI50 (U-251): 100 µM
LC50 (U-251): > 100 µM
TGI (U-251; read-out: Log TGI (converted)): > 100 µM
GI50 (SR): 97.7 µM
CC50 (SR; [4]): > 100 µM
TGI (SR; read-out: Log TGI (converted)): > 100 µM
GI50 (MDA-MB-231): > 100 µM
LC50 (MDA-MB-231): > 100 µM
TGI (MDA-MB-231; read-out: Log TGI (converted)): > 100 µM
GI50 (MOLT-4): > 100 µM
CC50 (MOLT-4; [4]): > 100 µM
TGI (MOLT-4; read-out: Log TGI (converted)): > 100 µM
GI50 (SK-OV-3): > 100 µM
LC50 (SK-OV-3): > 100 µM
TGI (SK-OV-3; read-out: Log TGI (converted)): > 100 µM
GI50 (EKVX): > 100 µM
CC50 (EKVX; [4]): > 100 µM
TGI (EKVX; read-out: Log TGI (converted)): > 100 µM
IC50 [2]: > 10 µM
GI50 (SK-MEL-5): > 100 µM
LC50 (SK-MEL-5): > 100 µM
TGI (SK-MEL-5; read-out: Log TGI (converted)): > 100 µM
GI50 (A549): > 100 µM
CC50 (A549; [4]): > 100 µM
TGI (A549; read-out: Log TGI (converted)): > 100 µM
GI50 (UO-31): > 100 µM
LC50 (UO-31): > 100 µM
TGI (UO-31; read-out: Log TGI (converted)): > 100 µM
GI50 (NCI-H322M): > 100 µM
CC50 (NCI-H322M; [4]): > 100 µM
TGI (NCI-H322M; read-out: Log TGI (converted)): > 100 µM
GI50 (NCI-H460): > 100 µM
CC50 (NCI-H460; [4]): > 100 µM
TGI (NCI-H460; read-out: Log TGI (converted)): > 100 µM
GI50 (A498): > 100 µM
LC50 (A498): > 100 µM
TGI (A498; read-out: Log TGI (converted)): > 100 µM
GI50 (BT-549): 74.1 µM
LC50 (BT-549): > 100 µM
TGI (BT-549; read-out: Log TGI (converted)): > 100 µM
GI50 (CAKI-1): > 100 µM
LC50 (CAKI-1): > 100 µM
TGI (CAKI-1; read-out: Log TGI (converted)): > 100 µM
GI50 (NCI/ADR-RES): > 100 µM
LC50 (concentration killing 50% of cells) (NCI/ADR-RES): > 100 µM
TGI (NCI/ADR-RES; read-out: Log TGI (converted)): > 100 µM
GI50 (LOX IMVI): > 100 µM
LC50 (LOX IMVI): > 100 µM
TGI (LOX IMVI; read-out: Log TGI (converted)): > 100 µM
GI50 (SF-539): > 100 µM
LC50 (SF-539): > 100 µM
TGI (SF-539; read-out: Log TGI (converted)): > 100 µM
GI50 (HCC 2998): > 100 µM
CC50 (HCC 2998; [4]): > 100 µM
TGI (HCC 2998; read-out: Log TGI (converted)): > 100 µM
GI50 (NCI-H522): > 100 µM
CC50 (NCI-H522; [4]): > 100 µM
TGI (NCI-H522; read-out: Log TGI (converted)): > 100 µM
GI50 (HT-29): > 100 µM
CC50 (HT-29; [4]): > 100 µM
TGI (HT-29; read-out: Log TGI (converted)): > 100 µM
Activity (T47D): inactive
GI50 (OVCAR-8): > 100 µM
LC50 (OVCAR-8): > 100 µM
TGI (OVCAR-8; read-out: Log TGI (converted)): > 100 µM
GI50 (Malme-3M): > 100 µM
CC50 (Malme-3M; [4]): > 100 µM
TGI (Malme-3M; read-out: Log TGI (converted)): > 100 µM
IC50 [3]: 2.7 µM
GI50 (K562): 47.9 µM
CC50 (K562; [4]): > 100 µM
TGI (K562; read-out: Log TGI (converted)): > 100 µM
GI50 (HCT-116): > 100 µM
CC50 (HCT-116; [4]): > 100 µM
TGI (HCT-116; read-out: Log TGI (converted)): > 100 µM
GI50 (HOP-62): > 100 µM
CC50 (HOP-62; [4]): > 100 µM
TGI (HOP-62; read-out: Log TGI (converted)): > 100 µM
GI50 (Hs-578T): 21.9 µM
LC50 (Hs-578T): > 100 µM
TGI (Hs-578T; read-out: Log TGI (converted)): > 100 µM
GI50 (TK-10): > 100 µM
LC50 (TK-10): > 100 µM
TGI (TK-10; read-out: Log TGI (converted)): > 100 µM
GI50 (HL-60): > 100 µM
LC50 (HL-60): > 100 µM
TGI (HL-60; read-out: Log TGI (converted)): > 100 µM
GI50 (OVCAR-4): > 100 µM
LC50 (OVCAR-4): > 100 µM
TGI (OVCAR-4; read-out: Log TGI (converted)): > 100 µM
GI50 (KM12): > 100 µM
CC50 (KM12; [4]): > 100 µM
TGI (KM12; read-out: Log TGI (converted)): > 100 µM
GI50 (RXF 393): > 100 µM
LC50 (RXF 393): > 100 µM
TGI (RXF 393; read-out: Log TGI (converted)): > 100 µM
GI50 (SNB-19): > 100 µM
LC50 (SNB-19): > 100 µM
TGI (SNB-19; read-out: Log TGI (converted)): > 100 µM
GI50 (M14): > 100 µM
LC50 (50% lethal concentration) (M14): > 100 µM
TGI (M14; read-out: Log TGI (converted)): > 100 µM
GI50 (786-0): > 100 µM
LC50 (786-0): > 100 µM
TGI (786-0; read-out: Log TGI (converted)): > 100 µM
GI50 (SF-268): 85.1 µM
LC50 (SF-268): > 100 µM
TGI (SF-268; read-out: Log TGI (converted)): > 100 µM
